Test [1] in a line: Ability to displace [3H]LY-341,495 binding to Group II Metabotropic glutamate receptor from rat forebrain. The method, boiled down: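 Rat forebrain homogenates; displacement of the group II-selective radioligand [3H]LY341495. Where an IC50 below 100 µM could be determined, runs were in triplicate. Values are given as mean IC50 ± standard error.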
The target in test [2] is T1, Metabotropic glutamate receptor 2 (Homo sapiens, UniProt Q14416). Nature of the test: Ability to displace [3H]LY-341,495 from recombinant human Metabotropic glutamate receptor 2 subtypes expressed in RGT cells. Format: cell-based.
The target of test [3] is T2, Metabotropic glutamate receptor 3 (Homo sapiens, UniProt Q14832). Briefly: Ability to displace [3H]LY-341,495 from recombinant human Metabotropic glutamate receptor 3 expressed in RGT cells. Format: cell-based.
Test [4] has as its target Metabotropic glutamate receptor 1 (Homo sapiens, UniProt Q13255). Briefly: […] in RGT cells expressing recombinant human mGluR1a. Format: functional, cell-based. The gist of the method: (§1)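 AV12-664 (RGT) cells co-expressing the GLAST glutamate transporter and one recombinant human mGlu receptor (mGlu1a, mGlu4a, mGlu5a, mGlu6, mGlu7a or mGlu8). Second-messenger response measured; agonist and antagonist modes tested, typically up to 10 000–100 000 nM. EC50 and Emax reported.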
For orientation: cAMP levels reflect the balance of adenylyl cyclase and phosphodiesterase activity.

Test [5] relates to Mus musculus. Nature of the test: Effect on limbic seizures induced by ACPD in NIH Swiss mice 4 hr after systemic administration. Format: functional. Conditions: Limbic system. The method, boiled down: (§2)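 Male NIH Swiss mice received test agent ip 1, 2 or 4 h before unilateral intracerebral injection of (1S,3R)-ACPD (400 nmol). Controls received H2O ip before ic H2O or ACPD. Mice were watched after ACPD for limbic seizures (clonic forelimb contractions, rearing to a praying stance, loss of balance, falling). Scored as number seizing/number treated (n=10); ED50 calculated.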

In test [6] the target is Metabotropic glutamate receptor 4 (Homo sapiens, UniProt Q14833). Nature of the test: Inhibition of forskolin stimulated cAMP production in RGT cells expressing recombinant human mGluR4a. Format: functional, cell-based. The method, boiled down: as §1
Test [7] deals with Mus musculus. Briefly: Effect on limbic seizures induced by ACPD in NIH Swiss mice 1 hr after systemic administration. Format: functional. Conditions: Limbic system. The method, boiled down: as §2
For test [8], the target named is T2, Metabotropic glutamate receptor 3. Briefly: Inhibition of forskolin stimulated cAMP production in RGT cells expressing recombinant human Metabotropic glutamate receptor 3. Format: functional, cell-based.
Test [9] has as its system Mus musculus. Nature of the test: Effect on limbic seizures induced by ACPD in NIH Swiss mice at 100 mg/kg dose 1 hr after systemic administration. Format: functional, Limbic system. The gist of the method: as §2
The target of test [10] is Metabotropic glutamate receptor 5 (Homo sapiens, UniProt P41594). Briefly: […] in RGT cells expressing recombinant human mGluR5a. The class given is functional, cell-based. The method, boiled down:
as §1

Test [11] deals with Mus musculus. Briefly: Effect on limbic seizures induced by ACPD in NIH Swiss mice at 30 mg/kg dose 1 hr after systemic administration. The class given is functional, Limbic system. The method, boiled down: as §2
Test [12] addresses Metabotropic glutamate receptor 6 (Homo sapiens, UniProt O15303). Briefly: Inhibition of forskolin stimulated cAMP production in RGT cells expressing recombinant human mGluR6. The class given is functional, cell-based. The gist of the method:
as §1

The target in test [13] is Metabotropic glutamate receptor 8 (Homo sapiens, UniProt O00222). Nature of the test: Inhibition of forskolin stimulated cAMP production in RGT cells expressing recombinant human mGluR8. Format: functional, cell-based. The method, boiled down: as §1
For test [14], the system named is Mus musculus. Briefly: Effect on limbic seizures induced by ACPD in NIH Swiss mice 2 hr after systemic administration. Format: functional. To be noted: Limbic system. The gist of the method:
as §2

Test [15] deals with T1, Metabotropic glutamate receptor 2. Briefly: Inhibition of forskolin stimulated cAMP production in RGT cells expressing recombinant human Metabotropic glutamate receptor 2. Format: functional, cell-based.
Test [16] addresses Metabotropic glutamate receptor 7 (Homo sapiens, UniProt Q14831). Nature of the test: Inhibition of forskolin stimulated cAMP production in RGT cells expressing recombinant human mGluR7. Format: functional, cell-based. The method, boiled down:
as §1

Test [17] deals with T3, Glutamate receptor ionotropic, AMPA (Rattus norvegicus, UniProt P19490+P19491+P19492+P19493). Briefly: Ability to displace [3H]AMPA binding to Ionotropic glutamate receptor AMPA from rat forebrain. The gist of the method: (§3)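 Rat forebrain homogenates; displacement of [3H]kainic acid (kainate), [3H]AMPA (AMPA) or [3H]CGP39653 (NMDA) binding, tested up to 100 000 nM. Where an IC50 below 100 µM could be determined, runs were in triplicate. Values are given as mean IC50 ± standard error.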

Test [18] concerns the target Glutamate receptor ionotropic, kainate. Briefly: Ability to displace [3H]-KA binding to Ionotropic glutamate receptor kainate from rat forebrain. The method, boiled down: as §3
Test [19] can be described thus: Ability to displace [3H]CGP-39653 binding to N-methyl-D-aspartate glutamate receptor from rat forebrain. The method, boiled down:
as §3

In test [20] the target is T3, Glutamate receptor ionotropic, AMPA. Briefly: Binding affinity against Ionotropic glutamate receptor AMPA using [3H]AMPA as radioligand. Format: protein-complex assay. The gist of the method:
as §3

Chain of Metabotropic glutamate receptor 6 (O15303 whole entry): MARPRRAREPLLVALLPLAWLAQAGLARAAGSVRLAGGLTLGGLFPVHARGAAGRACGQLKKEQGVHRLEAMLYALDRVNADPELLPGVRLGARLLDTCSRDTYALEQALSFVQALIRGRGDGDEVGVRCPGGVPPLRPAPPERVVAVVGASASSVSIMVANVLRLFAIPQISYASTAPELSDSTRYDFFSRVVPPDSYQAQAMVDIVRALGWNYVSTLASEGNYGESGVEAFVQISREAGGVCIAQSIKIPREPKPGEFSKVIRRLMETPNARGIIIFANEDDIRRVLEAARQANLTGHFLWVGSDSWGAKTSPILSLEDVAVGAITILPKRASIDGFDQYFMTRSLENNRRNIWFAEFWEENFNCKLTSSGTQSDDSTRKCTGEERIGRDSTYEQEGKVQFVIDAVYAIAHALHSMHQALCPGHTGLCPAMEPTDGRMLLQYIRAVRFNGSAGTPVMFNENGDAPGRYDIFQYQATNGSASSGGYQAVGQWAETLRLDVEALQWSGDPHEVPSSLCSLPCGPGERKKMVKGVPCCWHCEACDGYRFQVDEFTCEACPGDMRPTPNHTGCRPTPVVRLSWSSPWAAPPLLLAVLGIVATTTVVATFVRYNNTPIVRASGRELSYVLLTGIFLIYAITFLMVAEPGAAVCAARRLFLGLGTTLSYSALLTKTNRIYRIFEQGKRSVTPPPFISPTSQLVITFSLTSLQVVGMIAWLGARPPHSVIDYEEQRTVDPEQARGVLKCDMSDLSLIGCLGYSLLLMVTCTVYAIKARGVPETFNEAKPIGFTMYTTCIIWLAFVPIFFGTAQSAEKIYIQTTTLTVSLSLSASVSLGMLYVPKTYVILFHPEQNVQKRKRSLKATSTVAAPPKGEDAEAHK
Chain of Metabotropic glutamate receptor 1 (Q13255 whole entry): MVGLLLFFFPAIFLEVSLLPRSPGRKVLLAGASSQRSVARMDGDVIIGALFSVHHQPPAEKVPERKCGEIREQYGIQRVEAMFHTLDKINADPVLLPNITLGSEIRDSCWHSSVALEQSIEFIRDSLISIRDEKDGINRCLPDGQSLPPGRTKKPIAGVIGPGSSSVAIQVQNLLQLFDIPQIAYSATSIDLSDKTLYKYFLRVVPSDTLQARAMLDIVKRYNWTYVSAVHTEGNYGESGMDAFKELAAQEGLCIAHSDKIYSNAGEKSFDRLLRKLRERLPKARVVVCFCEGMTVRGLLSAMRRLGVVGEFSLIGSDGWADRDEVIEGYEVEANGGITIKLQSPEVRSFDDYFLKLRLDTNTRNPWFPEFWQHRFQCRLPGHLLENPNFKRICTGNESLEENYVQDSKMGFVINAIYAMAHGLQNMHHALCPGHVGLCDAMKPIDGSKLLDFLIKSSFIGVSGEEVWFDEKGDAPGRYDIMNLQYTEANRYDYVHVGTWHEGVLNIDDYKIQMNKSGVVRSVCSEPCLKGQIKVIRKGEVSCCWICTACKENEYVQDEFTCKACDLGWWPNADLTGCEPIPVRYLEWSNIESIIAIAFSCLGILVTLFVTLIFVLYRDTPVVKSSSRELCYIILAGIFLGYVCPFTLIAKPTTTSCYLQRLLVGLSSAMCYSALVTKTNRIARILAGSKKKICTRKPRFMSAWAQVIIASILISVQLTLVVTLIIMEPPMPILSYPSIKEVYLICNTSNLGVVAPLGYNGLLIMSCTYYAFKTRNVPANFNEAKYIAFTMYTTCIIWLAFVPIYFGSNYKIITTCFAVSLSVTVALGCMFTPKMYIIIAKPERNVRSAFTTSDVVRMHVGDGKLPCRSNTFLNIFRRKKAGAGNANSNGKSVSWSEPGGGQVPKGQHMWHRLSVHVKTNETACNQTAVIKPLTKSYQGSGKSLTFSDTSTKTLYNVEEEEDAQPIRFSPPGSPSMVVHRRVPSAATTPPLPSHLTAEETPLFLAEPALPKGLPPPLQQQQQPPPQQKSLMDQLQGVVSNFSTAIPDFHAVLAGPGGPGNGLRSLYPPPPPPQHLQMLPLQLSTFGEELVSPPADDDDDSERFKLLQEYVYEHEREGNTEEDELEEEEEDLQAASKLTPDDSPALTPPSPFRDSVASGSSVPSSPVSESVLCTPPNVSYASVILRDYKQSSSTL
Chain of Metabotropic glutamate receptor 4 (Q14833 whole entry): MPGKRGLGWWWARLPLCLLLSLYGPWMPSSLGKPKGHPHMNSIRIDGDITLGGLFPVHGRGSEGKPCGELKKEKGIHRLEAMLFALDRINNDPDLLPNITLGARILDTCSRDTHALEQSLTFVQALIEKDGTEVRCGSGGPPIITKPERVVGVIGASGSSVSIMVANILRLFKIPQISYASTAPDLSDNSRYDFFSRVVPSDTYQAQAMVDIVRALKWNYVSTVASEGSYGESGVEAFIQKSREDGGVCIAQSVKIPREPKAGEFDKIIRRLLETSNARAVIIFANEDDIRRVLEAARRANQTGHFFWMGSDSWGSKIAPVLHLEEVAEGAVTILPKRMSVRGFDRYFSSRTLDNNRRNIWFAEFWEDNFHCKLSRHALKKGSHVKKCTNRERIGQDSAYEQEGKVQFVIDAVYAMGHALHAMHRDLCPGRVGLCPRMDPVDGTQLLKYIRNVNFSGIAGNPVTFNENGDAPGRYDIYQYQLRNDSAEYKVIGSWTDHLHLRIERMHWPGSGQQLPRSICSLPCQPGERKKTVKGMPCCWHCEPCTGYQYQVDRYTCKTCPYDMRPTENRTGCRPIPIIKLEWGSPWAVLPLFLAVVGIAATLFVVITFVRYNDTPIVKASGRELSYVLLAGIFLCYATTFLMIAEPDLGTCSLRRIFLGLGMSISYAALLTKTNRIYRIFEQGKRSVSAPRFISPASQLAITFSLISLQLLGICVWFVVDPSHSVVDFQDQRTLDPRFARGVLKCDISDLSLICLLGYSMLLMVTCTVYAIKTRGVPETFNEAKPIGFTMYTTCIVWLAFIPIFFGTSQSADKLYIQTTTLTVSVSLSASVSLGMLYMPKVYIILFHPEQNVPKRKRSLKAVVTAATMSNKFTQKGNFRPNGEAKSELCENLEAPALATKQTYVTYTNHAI
T2 sequence (Q14832 whole entry): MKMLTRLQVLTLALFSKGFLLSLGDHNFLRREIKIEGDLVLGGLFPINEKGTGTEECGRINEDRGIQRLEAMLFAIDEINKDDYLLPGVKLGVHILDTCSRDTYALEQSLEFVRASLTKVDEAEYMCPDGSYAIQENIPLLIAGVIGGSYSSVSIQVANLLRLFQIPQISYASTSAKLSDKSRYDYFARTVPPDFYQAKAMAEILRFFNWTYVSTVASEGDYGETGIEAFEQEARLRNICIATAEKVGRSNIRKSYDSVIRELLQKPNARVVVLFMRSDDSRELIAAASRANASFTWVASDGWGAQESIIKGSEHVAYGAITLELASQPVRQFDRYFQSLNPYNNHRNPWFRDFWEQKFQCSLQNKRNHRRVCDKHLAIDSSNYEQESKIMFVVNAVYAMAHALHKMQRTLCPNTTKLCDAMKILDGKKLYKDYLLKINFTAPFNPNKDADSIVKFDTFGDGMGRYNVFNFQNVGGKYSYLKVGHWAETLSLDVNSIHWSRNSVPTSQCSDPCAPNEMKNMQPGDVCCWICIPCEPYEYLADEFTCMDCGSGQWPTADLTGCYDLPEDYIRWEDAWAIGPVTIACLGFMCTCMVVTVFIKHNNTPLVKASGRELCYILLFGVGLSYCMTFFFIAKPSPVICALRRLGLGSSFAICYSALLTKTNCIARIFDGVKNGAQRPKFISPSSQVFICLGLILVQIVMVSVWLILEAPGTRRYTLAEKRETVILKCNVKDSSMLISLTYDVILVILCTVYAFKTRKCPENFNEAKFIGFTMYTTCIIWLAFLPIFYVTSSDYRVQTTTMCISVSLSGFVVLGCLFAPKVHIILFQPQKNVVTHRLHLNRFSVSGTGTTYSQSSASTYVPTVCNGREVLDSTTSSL
T1 sequence (Q14416 whole entry): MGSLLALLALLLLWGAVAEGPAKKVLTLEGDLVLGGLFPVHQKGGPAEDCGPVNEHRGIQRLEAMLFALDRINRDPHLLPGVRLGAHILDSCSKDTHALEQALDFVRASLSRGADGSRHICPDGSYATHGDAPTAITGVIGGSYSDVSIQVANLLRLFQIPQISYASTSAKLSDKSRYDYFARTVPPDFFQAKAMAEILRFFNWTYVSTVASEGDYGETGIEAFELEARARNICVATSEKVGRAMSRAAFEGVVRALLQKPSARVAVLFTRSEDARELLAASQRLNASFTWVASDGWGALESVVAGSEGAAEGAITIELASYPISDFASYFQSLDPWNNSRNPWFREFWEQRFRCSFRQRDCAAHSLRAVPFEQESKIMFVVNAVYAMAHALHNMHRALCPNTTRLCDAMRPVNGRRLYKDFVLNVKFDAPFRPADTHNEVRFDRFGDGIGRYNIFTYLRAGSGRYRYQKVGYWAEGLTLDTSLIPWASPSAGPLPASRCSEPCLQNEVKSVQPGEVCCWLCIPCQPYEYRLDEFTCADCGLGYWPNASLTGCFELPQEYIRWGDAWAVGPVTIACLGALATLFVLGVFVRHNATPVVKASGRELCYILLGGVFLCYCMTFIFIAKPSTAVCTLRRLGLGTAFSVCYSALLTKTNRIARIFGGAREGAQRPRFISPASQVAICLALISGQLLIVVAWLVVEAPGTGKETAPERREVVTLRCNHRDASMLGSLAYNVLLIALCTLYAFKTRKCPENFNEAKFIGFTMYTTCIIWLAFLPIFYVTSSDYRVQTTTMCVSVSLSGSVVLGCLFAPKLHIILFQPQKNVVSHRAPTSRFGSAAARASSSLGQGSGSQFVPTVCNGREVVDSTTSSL

In the case of `N[C@@]1(C(=O)O)CO[C@H]2[C@H](C(=O)O)[C@H]21` (racemic) [LY-379268], the concentration for half-maximal inhibition (IC50) (in general, the concentration that gives 50% inhibition) in test [1] was 0.029 µM. For the same compound, the figures for the Ki in test [2] and in test [3] were 0.0365 µM and 0.0143 µM, respectively.
As for `N[C@@]1(C(=O)O)CS[C@H]2[C@H](C(=O)O)[C@H]21` (stereo in doubt; (-)-10) [LY-389795], the EC50 – broadly, the concentration that produces a half-maximal response – in [4] is more than 100 µM; in test [6], more than 100 µM; in [8], 0.00763 µM; in test [10], more than 100 µM; in test [12] it was 2.43 µM; in test [13], 7.34 µM. Further, the EC50 in test [15] was 0.00391 µM; in test [16] it was more than 100 µM. In addition, the ED50 (in general, the dose at which the effect has come halfway, by size or by number of responders) was 14 mg/kg in the test on Mus musculus [5], 14 mg/kg in the test on Mus musculus [7] and 15 mg/kg in the test with Mus musculus [14]. In test [1], this compound displayed an IC50 of 0.0084 µM. Moreover, the Ki – broadly, a measure of affinity in units of concentration, obtained from inhibition or displacement – in test [2] is 0.0406 µM; in test [3] it was 0.0047 µM. In addition, the “No. of mice effected/No. of treated” value in the test with Mus musculus [9] and in the test on Mus musculus [11] was 10 throughout.
In the case of `N[C@@]1(C(=O)O)CO[C@H]2[C@H](C(=O)O)[C@H]21` (stereo in doubt; (-)-9) [LY-379268], the concentration giving a half-maximal response (EC50) was more than 100 µM in [4]; 21.1 µM in test [6]; 0.00458 µM in [8]; more than 100 µM in test [10]; 0.401 µM in test [12]; 1.69 µM in test [13]. Further, the EC50 was 0.00269 µM in [15] and more than 100 µM in test [16]. In addition, the ED50 in the test on Mus musculus [5] was 26 mg/kg; in the test on Mus musculus [7] it was 19 mg/kg; in the test on Mus musculus [14], 6 mg/kg. The half-maximal inhibitory concentration (IC50) is 0.015 µM in test [1], more than 100 µM in test [17], more than 100 µM in test [18] and more than 100 µM in [19]. Besides, the figures for the inhibition constant Ki in test [2] and in test [3] were 0.0141 µM and 0.0058 µM, respectively. For the same compound, the “No. of mice effected/No. of treated” value in the test on Mus musculus [9] and in the test on Mus musculus [11] was 10 each time.
Compound `N[C@@]1(C(=O)O)CO[C@H]2[C@H](C(=O)O)[C@H]21` (stereo in doubt; (+)-9) [LY-379268] showed an IC50 in test [1] of 5.04 µM. For the same compound, the Ki in [2] came out at 2 µM; in [3] it was 1.04 µM.
As to `N[C@@]1(C(=O)O)CC[C@H]2[C@H](C(=O)O)[C@H]21` [EGLUMETAD], the 50% effective concentration (EC50) was more than 100 µM in test [4]; more than 100 µM in [6]; 0.038 µM in [8]; more than 100 µM in test [10]; 2.99 µM in test [12]; 11.5 µM in test [13]. Further, the concentration giving a half-maximal response (EC50) in test [15] was 0.0111 µM; in test [16] it was more than 100 µM. Also, the IC50 in [1] was 0.254 µM; in test [20] it was more than 100 µM; in test [18], more than 100 µM; in test [19], more than 100 µM. Also, the inhibition constant (Ki) in [2] was 0.0749 µM; in test [3] it was 0.0933 µM.
Take `N[C@@]1(C(=O)O)CS[C@H]2[C@H](C(=O)O)[C@H]21` (stereo in doubt; (+)-10) [LY-389795]: the half-inhibitory concentration (IC50) in test [1] was found to be 0.792 µM. In addition, the values for the Ki in test [2] and in test [3] were 0.819 µM and 0.17 µM, respectively.
Turning to `N[C@@]1(C(=O)O)CS[C@H]2[C@H](C(=O)O)[C@H]21` (racemic) [LY-389795], the IC50 is 0.0261 µM in test [1], more than 100 µM in test [17], more than 100 µM in test [18] and more than 100 µM in test [19]. Moreover, the inhibitory constant (Ki) in [2] turned out to be 0.0672 µM; in test [3] it was 0.0094 µM.

Source of the values: ChEMBL document CHEMBL1132607, “Synthesis, pharmacological characterization, and molecular modeling of heterobicyclic amino acids related to (+)-2-aminobicyclo[3.1.0] hexane-2,6-dicarboxylic acid (LY354740): identification of two new potent, selective, and systemically active agonists for group II metabotropic glutamate receptors” (J Med Chem, 1999).
